Assays:
[1] = Elimination half life in Sprague-Dawley rat at 1.1 mg/kg, iv; assay type: ADME, organism-based; settings: in vivo, read-out: beta t1/2 (converted)
[2] = Clearance in Sprague-Dawley rat at 1.1 mg/kg, iv; assay type: ADME, organism-based; settings: in vivo
[3] = Oral bioavailability in Sprague-Dawley rat at 1.1 mg/kg; assay type: ADME, organism-based; settings: in vivo
[4] = molecular target: T1, Sodium/glucose cotransporter 2 (Homo sapiens, UniProt P31639); assay: Inhibition of human SGLT2 expressed in CHO cells assessed as reduction in [14C]AMG uptake after 1 hr by microbeta counting method; assay type: cell-based
T1 sequence (P31639 whole entry): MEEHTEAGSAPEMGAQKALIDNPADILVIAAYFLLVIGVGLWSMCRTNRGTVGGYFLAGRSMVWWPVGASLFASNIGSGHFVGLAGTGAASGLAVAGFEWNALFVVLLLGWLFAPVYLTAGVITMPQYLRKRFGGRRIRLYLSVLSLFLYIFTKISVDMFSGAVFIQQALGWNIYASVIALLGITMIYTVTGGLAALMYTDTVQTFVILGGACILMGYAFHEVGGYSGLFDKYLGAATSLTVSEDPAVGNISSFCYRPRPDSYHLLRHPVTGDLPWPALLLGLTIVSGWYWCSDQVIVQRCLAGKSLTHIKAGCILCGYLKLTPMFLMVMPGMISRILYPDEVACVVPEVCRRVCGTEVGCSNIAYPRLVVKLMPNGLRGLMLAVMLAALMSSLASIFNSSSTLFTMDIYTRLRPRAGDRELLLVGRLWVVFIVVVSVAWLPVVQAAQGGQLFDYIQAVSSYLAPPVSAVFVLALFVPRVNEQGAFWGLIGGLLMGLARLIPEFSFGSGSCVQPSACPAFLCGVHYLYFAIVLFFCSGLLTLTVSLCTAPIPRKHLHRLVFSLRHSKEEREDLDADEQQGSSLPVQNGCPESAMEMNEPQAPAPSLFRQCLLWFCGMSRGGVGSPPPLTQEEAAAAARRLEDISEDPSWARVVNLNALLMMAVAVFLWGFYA
In short: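 CHO cells stably expressing human SGLT2 (or SGLT1); inhibition of sodium-dependent uptake of [14C]α-methyl-D-glucopyranoside measured; EC50 from at least two independent experiments, each in triplicate.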

[5] = AUC (0 to infinity) in Sprague-Dawley rat at 1.1 mg/kg, po; assay type: ADME, organism-based; parameters: dose 1.1 mg/kg, time infinity, route oral; settings: in vivo
In short: (§1)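 Rats got a single intravenous or oral dose, with 3 animals per route. Pharmacokinetic parameters were derived, including T1/2, clearance, Vss, Cmax, Tmax, AUC(0-inf) and oral bioavailability (F).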

[6] = Cmax in Sprague-Dawley rat at 1.1 mg/kg, po; assay type: ADME, organism-based; parameters: dose 1.1 mg/kg, route oral; settings: in vivo
[7] = AUC (0 to infinity) in Sprague-Dawley rat at 1.1 mg/kg, iv; assay type: ADME, organism-based; parameters: dose 1.1 mg/kg, route intravenous, time infinity; settings: in vivo; in short: as §1
[8] = Elimination half life in Sprague-Dawley rat at 1.1 mg/kg, po; assay type: ADME, organism-based; settings: in vivo, read-out: beta t1/2 (converted)
[9] = Volume of distribution at steady state in Sprague-Dawley rat at 1.1 mg/kg, iv; assay type: ADME, organism-based; settings: in vivo, read-out: Vdss
[10] = Tmax in Sprague-Dawley rat at 1.1 mg/kg, po; assay type: ADME, organism-based; settings: in vivo
[11] = Clearance in Sprague-Dawley rat at 0.9 mg/kg, iv; assay type: ADME, organism-based; settings: in vivo
[12] = AUC (0 to infinity) in Sprague-Dawley rat at 0.9 mg/kg, iv; assay type: ADME, organism-based; parameters: dose 0.9 mg/kg, route intravenous, time infinity; settings: in vivo; in short: as §1
[13] = Volume of distribution at steady state in Sprague-Dawley rat at 0.9 mg/kg, iv; assay type: ADME, organism-based; settings: in vivo, read-out: Vdss
[14] = Elimination half life in Sprague-Dawley rat at 0.9 mg/kg, iv; assay type: ADME, organism-based; settings: in vivo, read-out: beta t1/2 (converted)

CCOc1ccc(Cc2cc([C@@H]3O[C@H](/C=N/NCCO)[C@@H](O)[C@H](O)[C@H]3O)ccc2Cl)cc1
half-life [1]: 42 min | clearance [2]: 17.6 mL/min/kg | bioavailability [3]: 7.1% | EC50 [4]: 88 nM | AUC(0-inf) [5]: 73 ng·h/mL | Cmax [6]: 34.5 ng/mL | AUC(0-inf) [7]: 1030 ng·h/mL | half-life [8]: 72 min | Vd [9]: 0.8 L/kg | Tmax [10]: 42 min

CCOc1ccc(Cc2cc([C@@H]3O[C@H](/C=N/NC(=O)c4ccc(Cl)cc4)[C@@H](O)[C@H](O)[C@H]3O)ccc2Cl)cc1
EC50 [4]: 65 nM

CCOc1ccc(Cc2cc([C@@H]3O[C@H](/C=N/NC(C)=O)[C@@H](O)[C@H](O)[C@H]3O)ccc2Cl)cc1
EC50 [4]: 395 nM

CCOc1ccc(Cc2cc([C@@H]3O[C@H](/C=N/Nc4nc5ccccc5s4)[C@@H](O)[C@H](O)[C@H]3O)ccc2Cl)cc1
EC50 [4]: 204 nM

CCOc1ccc(Cc2cc([C@@H]3O[C@H](CNO)[C@@H](O)[C@H](O)[C@H]3O)ccc2Cl)cc1
EC50 [4]: 95 nM

CCOc1ccc(Cc2cc([C@@H]3O[C@H](CNNc4ccc([N+](=O)[O-])cc4)[C@@H](O)[C@H](O)[C@H]3O)ccc2Cl)cc1
EC50 [4]: 211 nM

CCOc1ccc(Cc2cc([C@@H]3O[C@H](/C=N/NC(=O)c4ccsc4)[C@@H](O)[C@H](O)[C@H]3O)ccc2Cl)cc1
EC50 [4]: 208 nM

CCOc1ccc(Cc2cc([C@@H]3O[C@H](/C=N/OCCOC)[C@@H](O)[C@H](O)[C@H]3O)ccc2Cl)cc1
EC50 [4]: 678 nM

CCOc1ccc(Cc2cc([C@@H]3O[C@H](/C=N/OCC4CC4)[C@@H](O)[C@H](O)[C@H]3O)ccc2Cl)cc1
EC50 [4]: 1950 nM

CCOc1ccc(Cc2cc([C@@H]3O[C@H](/C=N/NC(=O)c4ccccc4)[C@@H](O)[C@H](O)[C@H]3O)ccc2Cl)cc1
clearance [11]: 75.7 mL/min/kg | EC50 [4]: 130 nM | AUC(0-inf) [12]: 206 ng·h/mL | Vd [13]: 1.4 L/kg | half-life [14]: 21.6 min

C#CCO/N=C/[C@H]1O[C@@H](c2ccc(Cl)c(Cc3ccc(OCC)cc3)c2)[C@H](O)[C@@H](O)[C@@H]1O
EC50 [4]: 431 nM

CCO/N=C/[C@H]1O[C@@H](c2ccc(Cl)c(Cc3ccc(OCC)cc3)c2)[C@H](O)[C@@H](O)[C@@H]1O
EC50 [4]: 335 nM

CCOc1ccc(Cc2cc([C@@H]3O[C@H](/C=N/OCCC(C)(C)C)[C@@H](O)[C@H](O)[C@H]3O)ccc2Cl)cc1
EC50 [4]: 8540 nM

CCOc1ccc(Cc2cc([C@@H]3O[C@H](/C=N/Nc4ccc([N+](=O)[O-])cc4)[C@@H](O)[C@H](O)[C@H]3O)ccc2Cl)cc1
EC50 [4]: 370 nM

Source: ChEMBL document CHEMBL4138227, “Identification of an oxime-containing C-glucosylarene as a potential inhibitor of sodium-dependent glucose co-transporter 2” (Eur J Med Chem, 2018)
